Experiments:
[1] = Inhibition of Trypanosoma brucei TREU927 Leucyl-tRNA Synthetase expressed in Escherichia coli BL21 (DE3)-RIPL using [14C]Leu by scintillation counting
Summary of the method: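 Compound preincubated 20 min at 37 °C without ATP, then started with 4 mM ATP. After 15 min, TCA-precipitated on filters. Nine-point IC50 curves, sigmoidal fit, reference inhibitor per batch.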

L929 = test: Cytotoxicity against mouse L929 cells after 72 hrs; format: cell-based; details: L929, 72 h
Summary of the method: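 Fibroblasts grown in D-MEM with 10% FBS and pen/strep, kept subconfluent. Seeded from 1 × 10^4/mL suspension, attached overnight, medium replaced, serially diluted compound added from DMSO. Exposure 72 h at 37 °C, 5% CO2. Resazurin added for 3-4 h more, fluorescence read at ex 544/em 590 nm.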

[2] = tested on: Trypanosoma brucei brucei; test: Antitrypanosomal activity against bloodstream-form Trypanosoma brucei brucei 427 after 72 hrs; format: functional, organism-based; details: Trypanosoma brucei, 427, 72 h
Summary of the method: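 HMI-9 with 10% FBS, 10% Serum Plus and pen/strep; log-phase parasites at final 1.0 × 10^5/mL, 0.4% DMSO. Serially diluted compound, 72 h at 37 °C, 5% CO2, then resazurin for 2-4 h more. Fluorescence read at ex 544/em 590 nm. Triplicates averaged, IC50 from sigmoidal dose-response fit; suramin and pentamidine as positive controls.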

| Structure (SMILES) | IC50 [1] [µM] | IC50 (L929) [µg/mL] | IC50 [2] [µM] |
| --- | --- | --- | --- |
| O=C1c2ccccc2C(=O)N1CCCOc1ccc2c(c1)B(O)OC2 | > 100 | – | – |
| CCOC(=O)/C=C/c1cccc2c1B(O)OC2 | > 1000 | – | – |
| CCOC(=O)CCc1cccc2c1B(O)OC2 | > 1000 | – | – |
| OCCCc1cccc2c1B(O)OC2 | 541 | – | – |
| O=C(/C=C/c1cccc2c1B(O)OC2)c1ccccc1 | 412 | – | – |
| CCOC(=O)/C=C/c1ccc2c(c1)B(O)OC2 | 578 | – | – |
| CCOC(=O)CCc1ccc2c(c1)B(O)OC2 | 16.7 | – | – |
| OCCCc1ccc2c(c1)B(O)OC2 | 688 | – | – |
| O=C(/C=C/c1ccc2c(c1)B(O)OC2)c1ccccc1 | 209 | – | – |
| OB1OCc2ccc(O)cc21 | 30.9 | – | – |
| OB1OCc2ccc(OCc3ccccc3)cc21 | 30.6 | – | – |
| OB1OCc2ccc(OCc3ccccc3F)cc21 | 25.6 | – | – |
| OB1OCc2ccc(Oc3ccc4ccccc4n3)cc21 | 63 | – | – |
| OB1OCc2ccc(OCc3ccccn3)cc21 | > 100 | – | – |
| OB1OCc2ccc(OCC3CCCCC3)cc21 | > 100 | – | – |
| COC(COc1ccc2c(c1)B(O)OC2)OC | 71.3 | – | – |
| O=C(O)COc1ccc2c(c1)B(O)OC2 | > 100 | – | – |
| O=CCOc1ccc2c(c1)B(O)OC2 | > 100 | – | – |
| CC(C)(C)OC(=O)NCCOc1ccc2c(c1)B(O)OC2 | > 100 | – | – |
| CCOc1ccc2c(c1)B(O)OC2 | 13 | – | – |
| CCCOc1ccc2c(c1)B(O)OC2 | 30.9 | – | – |
| CC(C)Oc1ccc2c(c1)B(O)OC2 | 15.8 | – | – |
| CCCCOc1ccc2c(c1)B(O)OC2 | 54.3 | – | – |
| COCCOc1ccc2c(c1)B(O)OC2 | > 100 | – | – |
| CCOC(=O)COc1ccc2c(c1)B(O)OC2 | 3.5 | > 10 | 0.72 |

| Structure (SMILES) | IC50 [1] [µM] | IC50 (L929) [µg/mL] | IC50 [2] [µM] |
| --- | --- | --- | --- |
| O=C(Nc1ccccc1)Oc1ccc2c(c1)B(O)OC2 | 43.1 | – | – |
| O=C(NC1CCCCC1)Oc1ccc2c(c1)B(O)OC2 | 32.3 | – | – |
| COC(=O)COc1ccc2c(c1)B(O)OC2 | 3.6 | > 10 | 1.22 |
| CC(C)(C)OC(=O)COc1ccc2c(c1)B(O)OC2 | 7.4 | > 10 | 2.61 |
| CCOC(=O)C(C)Oc1ccc2c(c1)B(O)OC2 (stereo not drawn) | 2.8 | > 10 | 3 |
| CCOC(=O)C(CC)Oc1ccc2c(c1)B(O)OC2 (stereo not drawn) | 1.6 | > 10 | 11.3 |
| CCOC(=O)C(C)(C)Oc1ccc2c(c1)B(O)OC2 | 2.1 | > 10 | 5.49 |
| CCOC(=O)C(Oc1ccc2c(c1)B(O)OC2)c1ccccc1 (stereo not drawn) | 41.7 | – | – |
| CCNC(=O)COc1ccc2c(c1)B(O)OC2 | 77.7 | – | – |
| CC(C)(C)NC(=O)COc1ccc2c(c1)B(O)OC2 | > 100 | – | – |
| CCCC(=O)COc1ccc2c(c1)B(O)OC2 | 30.8 | – | – |
| CCC(=O)COc1ccc2c(c1)B(O)OC2 | 27.2 | – | – |
| CCC(=O)C(C)Oc1ccc2c(c1)B(O)OC2 (stereo not drawn) | 2.5 | > 10 | 8.25 |
| CCCC(=O)C(CC)Oc1ccc2c(c1)B(O)OC2 (stereo not drawn) | 2.9 | > 10 | 12.9 |
| CC(=O)C(C)Oc1ccc2c(c1)B(O)OC2 (stereo not drawn) | 3.8 | > 10 | 2.09 |
| CC(=O)C(C)(C)Oc1ccc2c(c1)B(O)OC2 | 5 | > 10 | 0.37 |
| CCC(Oc1ccc2c(c1)B(O)OC2)C(C)=O (stereo not drawn) | 3.5 | > 10 | 3.76 |
| CCCC(Oc1ccc2c(c1)B(O)OC2)C(C)=O (stereo not drawn) | 31.4 | – | – |
| CC(=O)C(Oc1ccc2c(c1)B(O)OC2)C(C)C (stereo not drawn) | 4.5 | > 10 | 2.74 |
| CC(C)CC(=O)COc1ccc2c(c1)B(O)OC2 | 67.6 | – | – |
| CCC(O)C(C)Oc1ccc2c(c1)B(O)OC2 (stereo not drawn) | > 100 | – | – |
| OB1OCc2ccccc21 [BENZOXABOROLE] | 22.1 | – | – |
| N=C(N)c1ccc(OCCCCCOc2ccc(C(=N)N)cc2)cc1 [PENTAMIDINE] | – | – | 0.026 |
| Cc1ccc(C(=O)Nc2ccc(S(=O)(=O)O)c3cc(S(=O)(=O)O)cc(S(=O)(=O)O)c23)cc1NC(=O)c1cccc(NC(=O)Nc2cccc(C(=O)Nc3cc(C(=O)Nc4ccc(S(=O)(=O)O)c5cc(S(=O)(=O)O)cc(S(=O)(=O)O)c45)ccc3C)c2)c1 [SURAMIN] | – | – | 0.005 |
